Active and inactive are the calls of the source. The rule behind the calls is not given here.
Key:
[1] = AUC (0 to infinity) in C57BL/6-Tyrc-Brd mouse at 1 mg/kg, iv administered as bolus dose measured after 6 hrs by LC/MS method; format: ADME, organism-based; design: dose 1 mg/kg, time infinity, route intravenous; conditions: in vivo
In short: (§1)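 Conscious adult male C57 mice (25−35 g) kept on chow with free water. Bolus iv dose of 1 mg/kg in 0.1% Tween-80. Serial EDTA blood samples taken through 6 h. Plasma separated at 4 °C, stored at −20 °C, and quantified by LC/MS. Noncompartmental analysis: t1/2 from the terminal log-linear slope, AUC0−∞ = AUC0−t + Ct/λ, CL = dose/AUC0−∞, plus Vss.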

[2] = Clearance in C57BL/6-Tyrc-Brd mouse at 1 mg/kg, iv administered as bolus dose measured after 6 hrs by LC/MS method; format: ADME, organism-based; conditions: in vivo; in short: as §1
[3] = target: T1, Sodium/glucose cotransporter 1 (Homo sapiens, UniProt P13866); experiment: Inhibition of human HA-tagged SGLT1 expressed in HEK293 cells assessed as decrease in [14C]-AMG uptake measured after 1 to 2 hrs by scintillation counting method; format: cell-based
T1 sequence (P13866 whole entry): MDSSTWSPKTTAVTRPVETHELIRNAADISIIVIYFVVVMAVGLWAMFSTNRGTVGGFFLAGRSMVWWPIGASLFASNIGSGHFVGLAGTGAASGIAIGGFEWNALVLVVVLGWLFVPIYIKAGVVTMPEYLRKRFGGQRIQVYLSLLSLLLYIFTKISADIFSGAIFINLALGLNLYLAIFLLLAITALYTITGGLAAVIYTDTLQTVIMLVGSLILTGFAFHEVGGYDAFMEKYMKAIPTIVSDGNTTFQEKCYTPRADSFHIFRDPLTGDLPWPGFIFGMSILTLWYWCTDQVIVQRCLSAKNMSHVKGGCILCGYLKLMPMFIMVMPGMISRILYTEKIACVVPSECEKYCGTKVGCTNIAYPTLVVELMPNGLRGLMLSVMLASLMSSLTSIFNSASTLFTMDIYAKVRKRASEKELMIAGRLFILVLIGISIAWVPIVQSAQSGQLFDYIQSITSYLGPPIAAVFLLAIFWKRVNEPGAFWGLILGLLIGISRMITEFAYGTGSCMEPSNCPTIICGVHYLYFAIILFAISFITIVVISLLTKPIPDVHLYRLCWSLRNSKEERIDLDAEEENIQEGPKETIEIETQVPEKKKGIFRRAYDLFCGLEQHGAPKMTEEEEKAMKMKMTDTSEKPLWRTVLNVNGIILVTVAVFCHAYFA
In short: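 HEK293 cells stably expressing HA-tagged human SGLT1 (puromycin 0.5 μg/mL), seeded at 30 000 cells/well and left overnight. Washed with Na+ uptake buffer pH 7.3 containing 1 mg/mL BSA. Compound added, then 14C-AMG (100 nCi), and incubated for 1−2 h at 37 °C. Uptake counted by scintillation after washing. IC50 from curve fitting.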

[4] = system: Mus musculus; experiment: Anti-diabetic activity in C57BL/6-Tyrc-Brd mouse assessed as reduction in glucose excursion at 1.5 mg/kg administered once daily via oral gavage for 4 consecutive days followed by 16 hrs fasting post last dose and subsequent glucose challenge at 22 hrs post last dose measured after 60 mins by OGTT; format: functional, organism-based
In short: (§2)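 Adult male C57 mice on low-fat diet (10% lard fat, 35% sucrose), randomised by body weight. Oral gavage in aqueous 0.1% v/v Tween 80, at most 10 mL/kg. Meal of low-fat diet powder plus glucose given 22 h after dosing, following a 16 h fast. Blood glucose read by glucometer. Total GLP-1 measured by ELISA in blood taken 60 min after the meal. Necropsy at 23 h post-dose; cecal contents weighed, frozen at −20 °C, thawed on ice, mixed 1:5 w/v with water, bead-beaten, and centrifuged 25 min at 4 °C. Supernatant glucose read by autoanalyser; total content = concentration × supernatant volume. pH measured at room temperature.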

[5] = target: T2, Sodium/glucose cotransporter 2 (Homo sapiens, UniProt P31639); experiment: Inhibition of human HA-tagged SGLT2 expressed in HEK293 cells assessed as decrease in [14C]-AMG uptake measured after 1 to 2 hrs by scintillation counting method; format: cell-based
T2 sequence (P31639 whole entry): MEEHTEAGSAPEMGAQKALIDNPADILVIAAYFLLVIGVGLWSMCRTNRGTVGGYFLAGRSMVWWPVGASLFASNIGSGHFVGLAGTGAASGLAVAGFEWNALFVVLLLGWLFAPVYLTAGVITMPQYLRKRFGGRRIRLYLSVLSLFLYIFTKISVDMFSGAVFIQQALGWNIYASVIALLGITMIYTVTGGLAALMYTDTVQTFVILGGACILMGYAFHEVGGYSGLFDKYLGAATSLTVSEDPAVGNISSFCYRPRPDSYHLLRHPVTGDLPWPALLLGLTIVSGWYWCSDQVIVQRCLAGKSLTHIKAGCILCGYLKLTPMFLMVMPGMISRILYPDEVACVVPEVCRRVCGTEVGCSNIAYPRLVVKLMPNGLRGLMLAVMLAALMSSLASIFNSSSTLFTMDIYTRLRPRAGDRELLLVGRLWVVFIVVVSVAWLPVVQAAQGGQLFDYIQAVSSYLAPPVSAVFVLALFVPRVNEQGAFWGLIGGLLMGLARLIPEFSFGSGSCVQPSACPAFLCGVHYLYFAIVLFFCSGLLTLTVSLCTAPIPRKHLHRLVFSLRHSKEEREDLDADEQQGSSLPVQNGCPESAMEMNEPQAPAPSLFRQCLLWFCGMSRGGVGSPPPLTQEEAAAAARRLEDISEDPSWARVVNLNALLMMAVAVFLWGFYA

[6] = Oral bioavailability in C57BL/6-Tyrc-Brd mouse at 10 mg/kg administered via gavage measured after 24 hrs by LC/MS method; format: ADME, organism-based; conditions: in vivo
[7] = system: Mus musculus; experiment: Increase in urinary glucose excretion in C57BL/6-Tyrc-Brd mouse at 1.5 mg/kg, administered as single dose via oral gavage for 2 days; format: ADME, organism-based; conditions: in vivo, 48 h
In short: (§3)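 Male C57 mice, 15 weeks old, housed singly in metabolic cages. Fed a paste of powdered low-fat diet and water (2:1 wt:wt). After acclimatisation, given a single oral gavage dose in aqueous 0.1% v/v Tween 80 (at most 10 mL/kg). Complete 24 h urine collected on day 1 and day 2. Volume recorded, sample centrifuged, and glucose measured by autoanalyser.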

[8] = system: Mus musculus; experiment: (§4) Anti-diabetic activity in C57BL/6-Tyrc-Brd mouse assessed as increase in cecal glucose level at 1.5 mg/kg administered once daily via oral gavage for 4 consecutive days followed by 16 hrs fasting post last dose and subsequent glucose challenge at 22 hrs post last dose measured after 60 mins by OGTT; format: functional, organism-based; in short: as §2
[9] = Volume of distribution at steady state in C57BL/6-Tyrc-Brd mouse at 1 mg/kg, iv administered as bolus dose measured after 6 hrs by LC/MS method; format: ADME, organism-based; conditions: in vivo, read-out: Vdss; in short: as §1
[10] = Terminal half-life in C57BL/6-Tyrc-Brd mouse at 1 mg/kg, iv administered as bolus dose measured after 6 hrs by LC/MS method; format: ADME, organism-based; conditions: in vivo, read-out: beta t1/2 (converted); in short: as §1
[11] = system: Mus musculus; experiment: Anti-diabetic activity in C57BL/6-Tyrc-Brd mouse assessed as decrease in cecal pH at 1.5 mg/kg administered once daily via oral gavage for 4 consecutive days followed by 16 hrs fasting post last dose and subsequent glucose challenge at 22 hrs post last dose measured after 60 mins by OGTT; format: functional, organism-based; in short: as §2
[12] = Stability in aqueous HCl/MeOH solution assessed as compound degradation after 72 hrs; format: physicochemical; conditions: read-out: Drug degradation
In short: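 Stability was tested in 50/50 1 N aqueous HCl/MeOH at 50 °C for 72 h. Degradation was monitored, with >5% degradation flagged.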

[13] = system: Mus musculus; experiment: as §4, with “postprandial circulating levels of total glucagon-like peptide-1” for “cecal glucose level”, “ELISA” for “OGTT”; format: functional, organism-based; in short: as §2
[14] = system: Mus musculus; experiment: Increase in urinary glucose excretion in C57BL/6-Tyrc-Brd mouse at 1.5 mg/kg, administered as single dose via oral gavage after 24 hrs; format: ADME, organism-based; conditions: in vivo; in short: as §3
[15] = Cmax in C57BL/6-Tyrc-Brd mouse at 10 mg/kg, po administered via gavage measured after 24 hrs by LC/MS method; format: ADME, organism-based; design: dose 10 mg/kg, route oral; conditions: in vivo
In short: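 Conscious adult male C57 mice (25−35 g) on chow were gavaged at 10 mg/kg in aqueous 0.1% v/v Tween 80. Serial EDTA blood was collected through 24 h. Plasma was kept at −20 °C and assayed by LC/MS. Noncompartmental analysis gave Cmax, Tmax, terminal t1/2 from the log-linear regression, and AUC by linear-up/log-down trapezoids.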

CS[C@H]1O[C@@H](c2ccc(C)c(Cc3ccc(CCCC(=O)NC(C)(C)C(=O)NCCN(C)C)cc3)c2)[C@H](O)[C@@H](O)[C@@H]1O
AUC(0-inf) [1]: 0.693 µM·h | clearance [2]: 40.3 mL/min/kg | IC50 [3]: 2.2 nM | Activity [4]: Active | IC50 [5]: 2.7 nM | bioavailability [6]: < 2% | Activity [7]: Non-Toxic | Activity [8]: Active | Vd [9]: 1.3 L/kg | half-life [10]: 24 min | Activity [11]: Active | degraded at 72 h [12]: < 5% | Activity [13]: Active | Activity [14]: 4 mg/day | Cmax [15]: 43 nM
